Assay type in all cases: cell-based
For assay [1], the target named is Sodium-dependent serotonin transporter (Homo sapiens, UniProt P31645). In words: In vitro displacement of [3H]paroxetine from human serotonin transporter expressed in HEK293 cells. For orientation: Loss of bound radioactivity is the signal in a displacement assay; it reports binding, not function.
The target in assay [2] is Sodium-dependent noradrenaline transporter (Homo sapiens, UniProt P23975). The assay is described as follows: In vitro displacement of [3H]nisoxetine from human norepinephrine transporter expressed in HEK293 cells. In outline: (§1)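 Competitive binding using cloned human transporters expressed in HEK-293 cells. NET was labelled with [³H]nisoxetine and DAT with [³H]GBR12935, following a previously published procedure.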
Sodium-dependent noradrenaline transporter, sequence (P23975 whole entry): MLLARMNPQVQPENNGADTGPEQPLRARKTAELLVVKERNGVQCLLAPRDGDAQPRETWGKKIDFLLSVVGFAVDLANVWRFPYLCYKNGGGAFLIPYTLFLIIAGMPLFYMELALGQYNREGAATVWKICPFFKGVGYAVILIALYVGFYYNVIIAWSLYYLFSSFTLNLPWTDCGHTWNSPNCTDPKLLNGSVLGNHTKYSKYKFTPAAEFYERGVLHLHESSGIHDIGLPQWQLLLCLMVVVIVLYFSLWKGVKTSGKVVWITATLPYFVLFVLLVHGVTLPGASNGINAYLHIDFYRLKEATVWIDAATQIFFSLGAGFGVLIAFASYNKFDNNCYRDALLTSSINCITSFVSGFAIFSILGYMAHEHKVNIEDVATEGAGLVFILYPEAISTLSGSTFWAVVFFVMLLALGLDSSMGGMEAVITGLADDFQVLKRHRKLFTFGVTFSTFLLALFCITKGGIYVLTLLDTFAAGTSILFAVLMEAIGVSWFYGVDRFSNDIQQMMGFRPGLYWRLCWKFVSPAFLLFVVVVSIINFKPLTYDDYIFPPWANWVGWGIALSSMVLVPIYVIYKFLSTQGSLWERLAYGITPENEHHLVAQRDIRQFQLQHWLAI

The target of assay [3] is Sodium-dependent dopamine transporter (Homo sapiens, UniProt Q01959). In words: In vitro displacement of [3H]GBR-12935 from human dopamine transporter expressed in HEK293 cells. In outline: as §1
Sodium-dependent dopamine transporter, sequence (Q01959 whole entry): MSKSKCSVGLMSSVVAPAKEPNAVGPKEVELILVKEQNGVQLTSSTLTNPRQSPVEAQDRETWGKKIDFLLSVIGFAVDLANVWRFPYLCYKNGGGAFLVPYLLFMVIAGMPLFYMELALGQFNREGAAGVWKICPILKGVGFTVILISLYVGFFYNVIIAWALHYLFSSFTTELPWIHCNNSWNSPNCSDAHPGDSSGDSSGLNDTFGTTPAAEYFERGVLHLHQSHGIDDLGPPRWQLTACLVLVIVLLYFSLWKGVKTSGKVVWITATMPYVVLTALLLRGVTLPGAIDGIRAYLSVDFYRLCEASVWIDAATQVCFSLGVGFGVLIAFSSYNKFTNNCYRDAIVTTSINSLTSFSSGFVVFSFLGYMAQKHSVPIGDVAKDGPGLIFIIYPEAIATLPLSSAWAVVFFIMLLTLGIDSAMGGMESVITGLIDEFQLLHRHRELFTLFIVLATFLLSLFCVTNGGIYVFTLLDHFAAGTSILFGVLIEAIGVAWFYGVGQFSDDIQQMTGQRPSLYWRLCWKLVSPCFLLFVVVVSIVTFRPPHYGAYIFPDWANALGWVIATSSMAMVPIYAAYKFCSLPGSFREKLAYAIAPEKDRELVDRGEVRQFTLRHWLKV

Consider 1 compound from ChEMBL document CHEMBL1145212, “Fluorinated diaryl sulfides as serotonin transporter ligands: synthesis, structure-activity relationship study, and in vivo evaluation of fluorine-18-labeled compounds as PET imaging agents” (J Med Chem, 2005).

Structures are written as SMILES.

Sodium-dependent serotonin transporter, sequence (P31645 whole entry): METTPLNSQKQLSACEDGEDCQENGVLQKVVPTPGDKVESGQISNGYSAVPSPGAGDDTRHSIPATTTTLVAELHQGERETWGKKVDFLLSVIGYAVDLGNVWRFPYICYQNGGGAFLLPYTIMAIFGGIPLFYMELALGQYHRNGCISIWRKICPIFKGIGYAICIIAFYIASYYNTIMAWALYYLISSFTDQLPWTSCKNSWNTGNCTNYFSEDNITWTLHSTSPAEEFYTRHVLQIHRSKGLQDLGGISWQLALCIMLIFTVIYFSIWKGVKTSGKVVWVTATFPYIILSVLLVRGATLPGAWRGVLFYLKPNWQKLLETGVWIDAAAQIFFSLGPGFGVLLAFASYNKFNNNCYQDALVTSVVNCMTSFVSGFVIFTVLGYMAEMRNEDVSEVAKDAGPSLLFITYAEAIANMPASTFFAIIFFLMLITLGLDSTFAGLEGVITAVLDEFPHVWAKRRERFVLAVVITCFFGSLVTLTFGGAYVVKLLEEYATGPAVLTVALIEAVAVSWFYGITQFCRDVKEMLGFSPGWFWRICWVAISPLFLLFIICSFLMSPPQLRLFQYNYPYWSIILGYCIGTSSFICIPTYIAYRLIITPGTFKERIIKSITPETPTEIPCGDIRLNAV

Broadly, the Ki is a dissociation constant, usually derived from enzyme kinetics or from competition with a known ligand. Read a low Ki as tighter binding. Consider `Cc1cc(N)c(Sc2ccccc2CN(C)C)cc1F`, for which the values for the Ki in assay [1], in assay [2] and in assay [3] were 0.179 µM, 7.04 µM and above 10 µM, respectively.
